Percent modulation of GABA EC20 response and Ki data for two molecules are collected here from ChEMBL document CHEMBL1136055, “3-Heteroaryl-2-pyridones: benzodiazepine site ligands with functional delectivity for alpha 2/alpha 3-subtypes of human GABA(A) receptor-ion channels” (J Med Chem, 2002).

For test [1], the target named is GABA-A receptor; alpha-1/beta-3/gamma-2 (Homo sapiens) (UniProt P14867+P18507+P28472). The experiment in a line: Modulatory effect on coapplication with GABA at human Gamma-aminobutyric acid A receptor alpha-1-beta-3-gamma-2 in Xenopus oocyte. A digest of the protocol: (§1)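 Two-electrode voltage clamp of Xenopus oocytes transiently expressing human α1, α2 or α3 β3γ2S receptors. Test compound is co-applied with GABA at its EC20 (GABA range 4-30 µM). Result is the % change in GABA current, mean (SEM), n = 3-7, at the stated test compound concentration (µM).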

The target in test [2] is T1, GABA-A receptor; alpha-2/beta-3/gamma-2 (Homo sapiens, UniProt P18507+P28472+P47869).
T1 sequence (P18507 whole entry): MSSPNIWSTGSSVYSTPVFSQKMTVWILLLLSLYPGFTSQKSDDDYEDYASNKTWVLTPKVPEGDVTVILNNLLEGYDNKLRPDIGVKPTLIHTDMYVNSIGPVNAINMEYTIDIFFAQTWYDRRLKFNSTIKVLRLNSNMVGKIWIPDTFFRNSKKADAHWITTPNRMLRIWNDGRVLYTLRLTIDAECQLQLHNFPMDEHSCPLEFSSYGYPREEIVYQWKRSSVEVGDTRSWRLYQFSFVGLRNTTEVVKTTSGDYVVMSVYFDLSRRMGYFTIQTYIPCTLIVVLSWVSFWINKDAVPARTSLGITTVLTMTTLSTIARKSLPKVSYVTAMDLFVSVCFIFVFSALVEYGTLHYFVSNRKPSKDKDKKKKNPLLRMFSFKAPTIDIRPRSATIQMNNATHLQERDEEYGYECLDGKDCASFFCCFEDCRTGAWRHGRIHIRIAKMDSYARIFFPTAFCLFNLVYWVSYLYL
T1 sequence (P28472 whole entry): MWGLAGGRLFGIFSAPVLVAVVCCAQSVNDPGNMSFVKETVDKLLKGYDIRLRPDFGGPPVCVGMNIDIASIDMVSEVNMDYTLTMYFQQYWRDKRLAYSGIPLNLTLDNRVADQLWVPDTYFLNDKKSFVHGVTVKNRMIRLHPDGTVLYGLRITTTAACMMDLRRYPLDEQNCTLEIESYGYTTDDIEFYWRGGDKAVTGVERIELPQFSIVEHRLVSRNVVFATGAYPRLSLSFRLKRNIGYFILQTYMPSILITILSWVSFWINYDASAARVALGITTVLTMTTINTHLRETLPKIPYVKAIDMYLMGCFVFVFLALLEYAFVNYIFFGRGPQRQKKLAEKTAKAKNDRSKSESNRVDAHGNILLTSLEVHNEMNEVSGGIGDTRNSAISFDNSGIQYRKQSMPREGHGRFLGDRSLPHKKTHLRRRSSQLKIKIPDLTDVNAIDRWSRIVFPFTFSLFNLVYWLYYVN
T1 sequence (P47869 whole entry): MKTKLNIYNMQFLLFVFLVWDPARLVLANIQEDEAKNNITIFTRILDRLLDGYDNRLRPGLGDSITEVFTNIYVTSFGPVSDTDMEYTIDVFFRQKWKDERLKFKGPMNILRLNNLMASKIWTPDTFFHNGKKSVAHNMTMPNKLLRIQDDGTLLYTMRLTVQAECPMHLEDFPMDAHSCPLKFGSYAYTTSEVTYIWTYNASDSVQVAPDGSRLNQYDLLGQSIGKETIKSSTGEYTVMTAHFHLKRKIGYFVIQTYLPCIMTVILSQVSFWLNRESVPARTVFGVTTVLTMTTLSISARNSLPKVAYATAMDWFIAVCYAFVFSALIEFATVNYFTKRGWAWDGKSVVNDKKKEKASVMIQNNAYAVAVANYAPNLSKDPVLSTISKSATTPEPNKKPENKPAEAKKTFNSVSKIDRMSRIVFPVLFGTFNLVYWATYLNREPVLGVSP
The experiment in a line: Displacement of [3H]Ro-151788 from human Gamma-aminobutyric acid A receptor alpha-2-beta-3-gamma-2 stably expressed in L(tk-) cells. Type of test: cell-based. Put shortly: (§2)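 Competition binding against [3H]Ro15-1788 on cloned human α1/α2/α3/α5 β3γ2S receptors stably expressed in L(tk-) cells. Six to eight test concentrations spaced in half-log steps. Ki given as mean (SEM), n = 3-5, reported to two significant figures.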
Background: Displacement assays read how much labelled ligand stays bound in the presence of the test substance.

In test [3] the target is T2, GABA-A receptor; alpha-1/beta-3/gamma-2 (Homo sapiens, UniProt P14867+P18507+P28472).
T2 sequence (P14867 whole entry): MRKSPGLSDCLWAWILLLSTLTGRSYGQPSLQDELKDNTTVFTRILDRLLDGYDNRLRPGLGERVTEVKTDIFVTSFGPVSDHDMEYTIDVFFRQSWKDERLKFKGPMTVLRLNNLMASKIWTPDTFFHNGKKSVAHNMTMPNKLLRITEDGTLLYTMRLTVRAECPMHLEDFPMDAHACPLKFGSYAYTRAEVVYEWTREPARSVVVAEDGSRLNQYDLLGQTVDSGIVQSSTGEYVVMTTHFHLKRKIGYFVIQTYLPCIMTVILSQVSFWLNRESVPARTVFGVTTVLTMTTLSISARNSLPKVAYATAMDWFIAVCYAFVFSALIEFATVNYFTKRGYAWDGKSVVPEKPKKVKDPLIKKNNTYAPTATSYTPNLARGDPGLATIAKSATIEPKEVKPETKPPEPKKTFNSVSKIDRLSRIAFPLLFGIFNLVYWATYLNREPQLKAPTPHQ
T2 sequence (P18507 whole entry): T1 sequence (P18507 whole entry)
T2 sequence (P28472 whole entry): T1 sequence (P28472 whole entry)
The experiment in a line: Inhibition of [3H]Ro-151788 binding to human GABA A receptor (alpha-1-beta-3-gamma-2) stably expressed in L(tk-) cells. The test is classed as cell-based.

Test [4] deals with T3, GABA-A receptor; alpha-3/beta-3/gamma-2 (Homo sapiens, UniProt P18507+P28472+P34903).
T3 sequence (P18507 whole entry): T1 sequence (P18507 whole entry)
T3 sequence (P28472 whole entry): T1 sequence (P28472 whole entry)
T3 sequence (P34903 whole entry): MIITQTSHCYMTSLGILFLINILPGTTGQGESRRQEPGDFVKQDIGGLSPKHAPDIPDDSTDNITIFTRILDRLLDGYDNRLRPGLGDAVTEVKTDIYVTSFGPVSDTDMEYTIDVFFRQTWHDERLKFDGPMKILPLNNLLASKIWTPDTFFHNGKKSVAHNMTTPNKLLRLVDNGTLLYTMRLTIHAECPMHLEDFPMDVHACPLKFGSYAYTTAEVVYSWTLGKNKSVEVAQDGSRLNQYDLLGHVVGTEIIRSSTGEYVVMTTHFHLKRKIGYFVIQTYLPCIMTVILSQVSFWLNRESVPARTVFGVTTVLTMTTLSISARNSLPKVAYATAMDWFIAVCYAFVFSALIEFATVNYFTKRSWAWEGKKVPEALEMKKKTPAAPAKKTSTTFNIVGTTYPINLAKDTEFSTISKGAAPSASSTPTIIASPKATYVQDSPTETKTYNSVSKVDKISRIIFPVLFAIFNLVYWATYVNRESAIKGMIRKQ
The experiment in a line: Binding affinity by displacement of [3H]Ro-151788 from recombinant human gamma-aminobutyric-acid A receptor alpha3,beta3,gamma2 stably expressed in L cells. The test is classed as cell-based. A digest of the protocol:
as §2

For test [5], the target named is GABA-A receptor; alpha-3/beta-3/gamma-2 (Homo sapiens) (UniProt P18507+P28472+P34903). The experiment in a line: Modulatory effect on coapplication with GABA at human Gamma-aminobutyric acid A receptor alpha-3-beta-3-gamma-2 in Xenopus oocytes. The test is classed as cell-based. The conditions noted are these: Oocyte. Put shortly: as §1

Turning to `COc1ccc(-c2cc(-c3nc(C)cs3)c(=O)n(C)c2-c2ccnnc2)cc1`, the percent modulation of GABA EC20 response in test [1] is 7%; in test [5], 34%. The figures for the Ki in test [2], in test [3] and in test [4] were 6.6 nM, 17 nM and 4.1 nM, respectively.

As for `COc1ccc(-c2cc(-c3nc(C)cs3)c(=O)n(C)c2-c2ccncc2)cc1`, the percent modulation of GABA EC20 response in test [1] was found to be 7%; in test [5], 43%. The Ki in test [2] worked out at 8.6 nM; in test [3] it was 17 nM; in test [4] it was 3.4 nM.

As a reminder, the Ki is the equilibrium dissociation constant of an inhibitor or competing ligand from its target.
